# Assay outcomes as filed in PubChem.
# Compounds with a hit are over-represented: about 2.3% of the library has one in this group of screens.
# UCH37 inh: inhibitors of human deubiquitinating enzyme UCH37. Q9Y5K5. purified proteasome/UCH37, Ub-AMC cleavage fluorescence. inhibition, % (test concentration not listed). hit rate 0.33% among 330,000. AID 588478;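 active = mean inhibition over replicate wells above about 20%, limit read from the data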
#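 Material: human UCH37 enzyme supplied as purified proteasome complex / Amount: 0.15 nM proteasome as dispensed / Buffer or medium: pH 7.4 Tris-HCl (50 mM) with ovalbumin, ATP-MgCl2, DTT / Times: preincubation 30 min, reaction 25 min, room temperature / Technique: AMC fluorescence from Ub-AMC cleavage, excitation 355 nm, emission 460 nm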
# PREPL inh: inhibitors of human prolyl oligopeptidase-like enzyme PREPL; Q4J6C6; recombinant PREPL, fluorescence polarization activity-based probe; inhibition, % at 5.96 µM; hit rate 0.68% among 320,000; AID 2751; in the data active = inhibition above about 43%
# Fh CTSL1 inh: counter-screen for PFM18AAP inhibitors: inhibitors of F. hepatica cathepsin L1; hit rate 0.49% among 300,000; recombinant F. hepatica cathepsin L1, Z-Leu-Arg-MCA fluorescence; inhibition, % at 5.96 µM;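 active = inhibition above the mean of all tested compounds plus 3 SD, set per screening campaign, cut at about 17% in these data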
# PP5 primary: PP5 (human) phosphatase inhibition. purified PP5c, OMFP substrate fluorescence. inhibition, % at 6.7 µM. hit rate 0.18% among 320,000;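 active = inhibition above the campaign's mean inhibition across all tested compounds plus 3 SD, cut at about 9.5% in these data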
# UBC13 polyUb: human UBC13 polyubiquitination inhibition; inhibition, % at 20 µM; UBC13 polyubiquitin chain formation, TR-FRET; hit rate 0.47% among 330,000; P61088; in the data active = inhibition above about 45%, passing the limit was not always enough
# Target sequence (P61088 whole entry, looked up): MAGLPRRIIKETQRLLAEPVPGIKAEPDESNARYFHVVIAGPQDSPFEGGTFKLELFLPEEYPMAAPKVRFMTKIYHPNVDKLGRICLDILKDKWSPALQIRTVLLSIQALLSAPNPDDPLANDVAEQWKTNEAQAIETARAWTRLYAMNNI
# PP1 inh: blocks human PP1-alpha phosphatase, a PP5 counter-screen; P62136; purified PP1alpha, OMFP fluorescence; inhibition, % at 6.7 µM; hit rate 0.9% among 320,000; AID 2235;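 active = inhibition above the mean inhibition of all tested compounds plus 3 SD, computed separately for each screening campaign, cut at about 15% in these data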
# Target sequence (P62136 whole entry, looked up): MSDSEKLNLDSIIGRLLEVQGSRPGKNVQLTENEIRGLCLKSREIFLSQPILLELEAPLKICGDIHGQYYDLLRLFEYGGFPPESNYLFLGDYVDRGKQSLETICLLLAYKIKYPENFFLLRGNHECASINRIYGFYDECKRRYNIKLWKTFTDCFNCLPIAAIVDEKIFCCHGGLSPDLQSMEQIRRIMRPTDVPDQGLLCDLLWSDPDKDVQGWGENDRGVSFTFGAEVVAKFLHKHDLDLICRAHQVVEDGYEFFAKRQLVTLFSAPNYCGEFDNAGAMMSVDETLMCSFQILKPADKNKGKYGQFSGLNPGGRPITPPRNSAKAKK
# Numbers stand for hits; n = inactive; x = not tested or not shown.
SMILES,UCH37 inh,PREPL inh,Fh CTSL1 inh,PP5 primary,UBC13 polyUb,PP1 inh
CC1CCCC(NC(=O)NC(=O)CCl)C1C (stereo not given),n,n,24.4,n,n,n
O=C(O)C(Cc1ccccc1)N1C(=O)c2cccc3cccc(c23)C1=O (stereo not given),n,n,n,n,n,n
CC(C)CC(C(=O)Nn1cnnc1)N1C(=O)c2ccccc2C1=O (stereo not given),n,n,23,n,n,n
CSCC[C@H](NC(=O)OC(C)(C)C)c1nnc(SCC(N)=O)o1,n,n,n,n,n,n
Cc1ccc(C(=O)C2=C(O)C(=O)N(Cc3ccccc3)C2c2cccnc2)o1 (stereo not given),n,n,n,n,n,n
O=C(NCc1cccnc1)C(=O)NN=Cc1ccc([N+](=O)[O-])cc1,n,x,x,x,x,x
COc1ccc(-c2nc3c(c(=O)[nH]c(=O)n3Cc3ccccc3)n2Cc2ccccc2)cc1,n,n,n,n,n,16
CCC(=O)Nc1cccc(-n2nnnc2SCC(=O)NCc2ccco2)c1,n,n,n,n,n,n
COc1ccc(C(=O)Nc2ccc(Cl)cc2C(=O)NCc2ccco2)cc1,n,n,n,n,n,n
O=C(O)c1cccc2c(-c3ccccc3)c(-c3ccccc3)[nH]c12,n,n,n,n,n,15.4
CN(C)c1ccc(C=NNc2ccccn2)cc1,n,x,x,x,x,x
COCCCn1cnc2c(c1=O)c1nc3ccccc3nc1n2-c1ccc(C)cc1,n,n,n,n,n,n
Cc1c(C#N)c(NC(=O)CCl)n(Cc2ccccc2)c1C,n,n,40,n,n,n
CC(=O)C1=C(O)C(=O)N(CCN(C)C)C1c1ccc(Cl)cc1 (stereo not given),24.4,x,x,x,x,x
Cc1cc(C(=O)Cn2nc(C(=O)O)c3ccccc3c2=O)c(C)n1-c1ccc(OC(F)F)cc1,n,n,n,n,n,16
O=C(NCCCN1CCOCC1)C(=O)NN=Cc1ccc(F)cc1,n,x,x,x,x,x
Cc1ccc(NC(=O)Cc2nc(CCl)cs2)cc1,n,n,n,n,n,n
C/C(C=NNC(=O)Cn1cnc2c1c(=O)n(C)c(=O)n2C)=C\c1ccccc1,n,x,x,x,x,x
Cc1[nH]c2ccccc2c1/C=N/Nc1nc2ccccc2[nH]1,x,53,n,n,n,n
CCOC(=O)c1c(N=CN(C)C)sc(C=NNc2ccccc2)c1-c1ccc(Cl)cc1,n,x,x,x,x,x
COc1ccc(OC)c(C=NN=C(N)c2nonc2N)c1,n,x,x,x,x,x
CCOC(=O)C1Nc2ccc(C(=O)O)cc2C2C=CCC12 (stereo not given),x,n,n,n,n,34
COc1cc(C2Nc3cccc4cccc(c34)N2)cc(OC)c1O,n,n,n,n,n,36.4
COc1cccc(Oc2cn[nH]c2-c2ccc(OC)cc2O)c1,n,n,n,n,n,n
O=C1C(c2c(O)[nH]c3ccccc23)=Nc2ccccc21,n,n,n,n,n,n
SMILES,UCH37 inh,PREPL inh,Fh CTSL1 inh,PP5 primary,UBC13 polyUb,PP1 inh
CC(C)(C)OC(=O)N[C@@H](Cc1ccccc1)c1nnc(SCC(=O)O)o1,n,n,29.0,n,n,n
CC(C)(C)OC(=O)N[C@@H](Cc1ccccc1)c1nnc(S(=O)(=O)Cc2ccccc2)o1,x,n,24.8,n,n,n
CCOc1cc(/C=C2/C(=O)N(c3ccccc3)N=C2C)ccc1OC(=O)c1cccs1,n,54,n,n,n,n
CN1CCN(N=Cc2nc(-c3ccc(Cl)cc3)n3ccccc23)CC1,n,x,x,x,x,x
COC/C=C/C1=CC2=CC(=O)C(C)(OC(=O)c3cnc4ccccc4n3)C(=O)C2=CN1CCCCO (stereo not given),n,n,n,n,n,n
Cn1c(=O)c2c(SCC(=O)NCc3ccco3)nc(-c3ccccc3Cl)nc2n(C)c1=O,n,n,n,n,n,17
COC(=O)CN(C)C(=O)c1ccc(OC)c(OC2CCN(C(C)C)CC2)c1,n,n,52.0,n,n,n
COC(=O)CSc1nc2ccc(NC(=O)CSc3nnnn3Cc3ccccc3)cc2s1,n,n,n,n,n,n
S=C(c1cn(Cc2ccc(Br)cc2)c2ccccc12)N1CCOCC1,x,50,n,n,n,n
Cc1[nH]n2c(=O)cc(C(C)C)nc2c1-c1ccccc1,n,n,n,n,n,n
COc1cccc(C(=O)NNC(=O)C(=O)Nc2ccc(C)c(Cl)c2)c1,n,n,n,n,n,16
CCCCNC(=S)N(C)N=Cc1ccc(OCC(=O)Nc2ccc(OC)cc2)c(OC)c1,n,x,x,x,x,x
Cc1ccc(C(=O)Nc2cccc(N(C)S(C)(=O)=O)c2)cc1S(=O)(=O)Nc1ccccc1,n,n,19.5,n,n,n
Nc1ccc(Nc2ccccc2N)cc1,n,94.4,n,n,n,n
COc1ccc(S(=O)(=O)N2CCC(C(=O)NCCC3=CCCCC3)CC2)cc1C,22,n,n,n,n,n
CN1C(=O)/C(=C/c2cn(CC(=O)NCc3ccco3)c3ccccc23)NC1=S,n,n,n,n,n,n
COc1ccc(OCc2nnc(SCc3ccc(C(=O)O)cc3)o2)cc1,n,n,n,n,n,n
Cc1oc(-c2cccc(Cl)c2)nc1CS(=O)(=O)CC(=O)NCCN1CCCC1,n,n,90,n,n,n
O=C(NCCN1CCOCC1)c1ccc2c(c1)N(Cc1ccc(Cl)cc1)C(=O)CS2,n,n,n,n,n,n
O=C(Cc1ccc(O)cc1)NCCNC(=S)NCc1ccccc1,n,n,25.2,n,n,n
COc1ccc(OC)c(C2C(C(=O)c3cc4ccccc4o3)=C(O)C(=O)N2c2cc(C)on2)c1 (stereo not given),n,n,n,n,n,21
CC(CC(=O)NC1CCCCC1)=NNC(=O)c1ccccc1C,n,x,x,x,x,x
O=C1NC(=O)/C(=C\c2ccccc2OCc2ccc([N+](=O)[O-])cc2)N1,n,n,n,n,n,n
O=C(CCS(=O)(=O)c1ccccc1)N(CCCN1CCOCC1)c1nc2ccccc2s1,n,n,47,n,n,n
COc1ccc2sc(-c3ccc(N(C)C)cc3)c(C#CC(C)(C)O)c2c1,n,n,x,n,n,n
SMILES,UCH37 inh,PREPL inh,Fh CTSL1 inh,PP5 primary,UBC13 polyUb,PP1 inh
O=C(NN=Cc1c[nH]c2ccccc12)C1CC(=O)N(c2ccccc2)C1 (stereo not given),n,x,x,x,x,x
COc1cc(C(=O)NC2=NCCS2)ccc1OCc1c(C)noc1C,n,n,37,n,n,n
CC(C)C(=O)NNC(=O)CSc1ncnc2c1cnn2-c1ccccc1Cl,n,n,44,n,n,n
COc1ccc(C(C)=O)c2c(O)cccc12,n,n,n,n,n,n
CCOC(=O)NN=Cc1cn(Cc2ccc(F)cc2)c2ccccc12,n,x,x,x,x,x
Cc1[nH]c(=O)[nH]c(=O)c1C=NNC(=O)[C@@H](NC(=O)OC(C)(C)C)C(C)C,n,x,x,x,x,x
COc1cc(C=NNC(=O)C(=O)/C=C2\NC3(CCCC3)Cc3ccccc32)ccc1O,n,x,x,x,x,x
